Measurements taken from ChEMBL document CHEMBL1131528, “Effect of steroids on DNA synthesis in an in vitro replication system: initial quantitative structure-activity relationship studies and construction of a non-estrogen receptor pharmacophore” (J Med Chem, 1998).

Tested on: Nucleic Acid
Assay: (§1) The compound was tested in vitro for its ability to initiate DNA replication
Assay type: nucleic-acid assay
Conditions: Homo sapiens
How it was run: (§2)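 Steroid dissolved in 100% ethanol, diluted with water (final ethanol ≤0.1%), tested at 10 nM in a HeLa cell extract in vitro replication system (extracts estrogen and progesterone receptor-negative) with plasmid template pX24 (hamster DHFR origin) or 30.4 (random human cDNA fragment). Compound preincubated with template DNA and precursor nucleotides, then remaining components added to start replication. DNA purified; synthesis measured by DpnI resistance assay with phosphoimager densitometry; expressed as % of untreated control, mean ± SD of at least two experiments.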

First: COc1c(O)ccc2c1CC[C@@H]1[C@@H]2CC[C@]2(C)C(=O)CC[C@@H]12
Second: COc1ccc2c(c1OC)CC[C@@H]1[C@@H]2CC[C@]2(C)C(=O)CC[C@@H]12
The DNA of the first is lower: 53% for the first, 63% for the second.

First: CC(=O)[C@H]1CC[C@H]2[C@@H]3CCC4=CC(=O)CC[C@]4(C)[C@H]3CC[C@]12C
Second: C[C@]12CC[C@@H]3c4ccc(O)cc4CC[C@H]3[C@@H]1CCC2=O
The DNA of the first is higher: 115% for the first, 108% for the second.

Going from C[C@]12CC[C@@H]3c4ccc(O)cc4CC[C@H]3[C@@H]1C[C@@H](O)[C@@H]2O to C[C@]12CC[C@@H]3c4ccc(O)cc4CC[C@H]3[C@@H]1C[C@@H](O)C2=O, the DNA rises from 118% to 150%.

In the case of C[C@]12CC[C@@H]3c4cc(O)c(O)cc4CC[C@H]3[C@@H]1CCC2=O, the DNA is reported as 92%.

Tested on: Nucleic Acid
Assay: as §1
Assay type: functional
Conditions: Homo sapiens
How it was run: as §2

Going from C[C@]12CC[C@@H]3c4cc(O)c(O)cc4CCC3[C@@H]1CC[C@@H]2O (single isomer, unassigned) to C[C@]12CC[C@@H]3c4ccc(O)c(O)c4CCC3[C@@H]1CC[C@@H]2O (single isomer, unassigned), the DNA rises from 52% to 53%.

Compared with C[C@]12CC[C@H]3C(CCC4=CC(=O)CC[C@@]43C)[C@@H]1CC[C@@H]2O (single isomer, unassigned), C[C@]12CC[C@@H]3c4ccc(O)cc4CC[C@H]3[C@@H]1CC(=O)[C@@H]2O is higher in DNA: 72% for the first, 99% for the second.

Compared with C[C@]12CC[C@@H]3c4ccc(O)cc4CC[C@H]3[C@@H]1C[C@@H](O)[C@@H]2O, C[C@]12CC[C@@H]3c4ccc(O)cc4CC[C@H]3[C@@H]1C[C@@H](O)[C@H]2O is lower in DNA: 144% for the first, 103% for the second.

C[C@]12CC[C@@H]3c4ccc(O)cc4CC[C@H]3[C@@H]1C[C@H](O)[C@H]2O was tested, and the DNA was 200%.
